Data reported in ChEMBL document CHEMBL1909525, “Synthesis and anticonvulsant activity of novel 2,6-diketopiperazine derivatives. Part 1: perhydropyrrole[1,2-a]pyrazines” (Eur J Med Chem, 2011).
Activity calls are given as the source filed them. The rule behind the calls is not given here.

Tests used:
[1] = test system: Mus musculus; assay: Anticonvulsant activity in albino Carworth Farms No.1 mouse assessed as protection against maximal electroshock-induced seizure at 100 mg/kg, ip after 0.5 hrs; assay type: functional, organism-based; design: dose 100 mg/kg
Outline: (§1)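 Mouse MES test with compound given i.p. (30, 100 or 300 mg/kg) in 0.5% methylcellulose; tested at 0.5 and 4 h. Corneal stimulus of 50 mA at 60 Hz for 0.2 s, electrodes primed with 0.5% butacaine in 0.9% NaCl. Protection is abolition of hindlimb tonic extension; scored as protected/tested.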

[2] = test system: Mus musculus; assay: Anticonvulsant activity in albino Carworth Farms No.1 mouse assessed as protection against maximal electroshock-induced seizure at 100 mg/kg, ip after 4 hrs; assay type: functional, organism-based; design: dose 100 mg/kg; outline: as §1
[3] = test system: Mus musculus; assay: Anticonvulsant activity in albino Carworth Farms No.1 mouse assessed as protection against maximal electroshock-induced seizure at 30 mg/kg, ip after 0.5 hrs; assay type: functional, organism-based; design: dose 30 mg/kg; outline: as §1
[4] = test system: Mus musculus; assay: Neurotoxicity in albino Carworth Farms No.1 mouse assessed as motor impairment at 30 mg/kg, ip after 4 hrs by rotarod test; assay type: toxicity, organism-based; design: dose 30 mg/kg, route intraperitoneal; details: in vivo
Outline: (§2)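 Rotorod neurotoxicity in mice at 6 r.p.m. Compound given i.p. (30, 100, 300 mg/kg) in 0.5% methylcellulose; tested at 30 min and 4 h. Impairment is inability to keep equilibrium on the rod for a given time; scored as impaired/tested.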

[5] = test system: Mus musculus; assay: Neurotoxicity in albino Carworth Farms No.1 mouse assessed as motor impairment at 30 mg/kg, ip after 0.5 hrs by rotarod test; assay type: toxicity, organism-based; design: dose 30 mg/kg, route intraperitoneal; details: in vivo; outline: as §2
[6] = test system: Mus musculus; assay: Anticonvulsant activity in albino Carworth Farms No.1 mouse assessed as protection against subcutaneous metrazol-induced seizure at 30 mg/kg, ip after 4 hrs; assay type: functional, organism-based; design: dose 30 mg/kg
Outline: (§3)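 Mouse scMET test. Compound given i.p. (30, 100 or 300 mg/kg) in 0.5% methylcellulose. Pentylenetetrazole 85 mg/kg (CD97) given s.c. at 0.5 or 4 h, then mice observed for 30 min. Protection is absence of clonic spasms; scored as protected/tested.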

[7] = test system: Mus musculus; assay: Anticonvulsant activity in albino Carworth Farms No.1 mouse assessed as protection against maximal electroshock-induced seizure at 300 mg/kg, ip after 0.5 hrs; assay type: functional, organism-based; design: dose 300 mg/kg; outline: as §1
[8] = test system: Mus musculus; assay: Anticonvulsant activity in albino Carworth Farms No.1 mouse assessed as protection against subcutaneous metrazol-induced seizure at 300 mg/kg, ip after 0.5 hrs; assay type: functional, organism-based; design: dose 300 mg/kg; outline: as §3
[9] = test system: Mus musculus; assay: Neurotoxicity in albino Carworth Farms No.1 mouse assessed as motor impairment at 300 mg/kg, ip after 0.5 hrs by rotarod test; assay type: toxicity, organism-based; design: dose 300 mg/kg, route intraperitoneal; details: in vivo; outline: as §2
[10] = test system: Mus musculus; assay: Anticonvulsant activity in albino Carworth Farms No.1 mouse assessed as protection against maximal electroshock-induced seizure at 30 mg/kg, ip after 4 hrs; assay type: functional, organism-based; design: dose 30 mg/kg; outline: as §1
[11] = test system: Mus musculus; assay: Anticonvulsant activity in albino Carworth Farms No.1 mouse assessed as protection against subcutaneous metrazol-induced seizure at 30 mg/kg, ip after 0.5 hrs; assay type: functional, organism-based; design: dose 30 mg/kg; outline: as §3
[12] = test system: Mus musculus; assay: Anticonvulsant activity in albino Carworth Farms No.1 mouse assessed as protection against subcutaneous metrazol-induced seizure at 100 mg/kg, ip after 0.5 hrs; assay type: functional, organism-based; design: dose 100 mg/kg; outline: as §3
[13] = test system: Mus musculus; assay: Anticonvulsant activity in albino Carworth Farms No.1 mouse assessed as protection against subcutaneous metrazol-induced seizure at 300 mg/kg, ip after 4 hrs; assay type: functional, organism-based; design: dose 300 mg/kg; outline: as §3
[14] = test system: Mus musculus; assay: Neurotoxicity in albino Carworth Farms No.1 mouse assessed as motor impairment at 300 mg/kg, ip after 4 hrs by rotarod test; assay type: toxicity, organism-based; design: dose 300 mg/kg, route intraperitoneal; details: in vivo; outline: as §2
[15] = test system: Mus musculus; assay: Anticonvulsant activity in albino Carworth Farms No.1 mouse assessed as protection against maximal electroshock-induced seizure at 300 mg/kg, ip after 4 hrs; assay type: functional, organism-based; design: dose 300 mg/kg; outline: as §1
[16] = test system: Mus musculus; assay: Neurotoxicity in albino Carworth Farms No.1 mouse assessed as motor impairment at 100 mg/kg, ip after 0.5 hrs by rotarod test; assay type: toxicity, organism-based; design: dose 100 mg/kg, route intraperitoneal; details: in vivo; outline: as §2
[17] = test system: Mus musculus; assay: Anticonvulsant activity in albino Carworth Farms No.1 mouse assessed as protection against subcutaneous metrazol-induced seizure at 100 mg/kg, ip after 4 hrs; assay type: functional, organism-based; design: dose 100 mg/kg; outline: as §3
[18] = test system: Mus musculus; assay: Anticonvulsant activity in ip dosed albino Carworth Farms No.1 mouse assessed as time needs to show peak effect for protection against maximal electroshock-induced seizure; assay type: functional
[19] = test system: Rattus norvegicus; assay: Anticonvulsant activity in po dosed albino Sprague-Dawley rat assessed as protection against subcutaneous metrazol-induced seizure after 0.25 hrs; assay type: functional
Outline: (§4)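 Rats dosed orally, compound in 0.5% methylcellulose. MES at 150 mA, 60 Hz, 0.2 s; scMET with pentylenetetrazole 70 mg/kg s.c. plus 30 min observation; rotorod for toxicity.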

[20] = test system: Mus musculus; assay: Anticonvulsant activity in ip dosed albino Carworth Farms No.1 mouse assessed as protection against subcutaneous metrazol-induced seizure after 0.25 hrs; assay type: functional; details: albino Carworth Farms No.1, 0.25 h
Outline: (§5)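 Mouse quantification at the time of peak effect, compound given i.p. in 0.5% methylcellulose. Groups of at least eight mice received varied doses until at least two points fell between 100 and 0% response. ED50 (MES, scMET) and TD50 (rotorod) with 95% CI by probit analysis (Finney). PI = TD50/ED50 MES.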

[21] = test system: Mus musculus; assay: Anticonvulsant activity in ip dosed albino Carworth Farms No.1 mouse assessed as protection against electric-current for 3 secs-induced seizure after 0.25 hrs by 6Hz minimal clonic seizure test; assay type: functional; details: albino Carworth Farms No.1, ip
[22] = test system: Mus musculus; assay: Anticonvulsant activity in ip dosed albino Carworth Farms No.1 mouse assessed as time needs to show peak effect for electric-current for 3 secs-induced seizure after 0.25 hrs by 6Hz minimal clonic seizure test; assay type: functional
[23] = test system: Rattus norvegicus; assay: Anticonvulsant activity in po dosed albino Sprague-Dawley rat assessed as time needs to show peak effect for protection against maximal electroshock-induced seizure after 0.25 hrs; assay type: functional; outline: as §4
[24] = Neurotoxicity in po dosed albino Sprague-Dawley rat assessed as motor impairment after 0.25 hrs by rotarod test; assay type: toxicity, organism-based; details: in vivo; outline: as §4
[25] = test system: Mus musculus; assay: Anticonvulsant activity in ip dosed albino Carworth Farms No.1 mouse assessed as protection against maximal electroshock-induced seizure after 0.25 hrs; assay type: functional; details: albino Carworth Farms No.1, ip; outline: as §5
[26] = species: Mus musculus; assay: Protective index, ratio of TD50 for albino Carworth Farms No.1 mouse to ED50 for albino Carworth Farms No.1 mouse by maximal electroshock-induced seizure test; assay type: functional
Outline: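 Mouse quantification at the time of peak effect, compound given i.p. in 0.5% methylcellulose. Groups of at least eight mice received varied doses until at least two points fell between 100 and 0% response. PI = TD50/ED50 MES.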

[27] = test system: Rattus norvegicus; assay: Anticonvulsant activity in po dosed albino Sprague-Dawley rat assessed as protection against maximal electroshock-induced seizure after 0.25 hrs; assay type: functional; outline: as §4
[28] = species: Rattus norvegicus; assay: Protective index, ratio of TD50 for albino Sprague-Dawley rat to ED50 for albino Sprague-Dawley rat by maximal electroshock-induced seizure test; assay type: functional

C[C@@H]1C(=O)NC(=O)[C@@H]2CCCN12
Activity [1]: inactive
Activity [2]: inactive
Activity [3]: inactive
Activity [4]: Non-toxic
Activity [5]: Non-toxic
Activity [6]: inactive
Activity [7]: inactive
Activity [8]: inactive
Activity [9]: Non-toxic
Activity [10]: inactive
Activity [11]: inactive
Activity [12]: inactive
Activity [13]: inactive
Activity [14]: Non-toxic
Activity [15]: inactive
Activity [16]: Non-toxic
Activity [17]: inactive

Cl.O=C1[C@H](c2ccccc2)N2CCC[C@H]2C(=O)N1Cc1ccccc1
Activity [1]: inactive
Activity [2]: inactive
Activity [3]: inactive
Activity [4]: Non-toxic
Activity [5]: Non-toxic
Activity [6]: inactive
Activity [7]: Active
Activity [8]: inactive
Activity [9]: Non-toxic
Activity [10]: inactive
Activity [11]: inactive
Activity [12]: inactive
Activity [13]: inactive
Activity [14]: Non-toxic
Activity [15]: inactive
Activity [16]: Non-toxic
Activity [17]: inactive

CCC1(c2ccccc2)C(=O)NC(=O)NC1=O [PHENOBARBITAL]
Time [18]: 1 h
ED50 [19]: 11.6 mg/kg
ED50 [20]: 13.2 mg/kg
ED50 [21]: 14.8 mg/kg
Time [22]: 0.5 h
Time [23]: 5 h
TD50 at 0.25 h [24]: 61.1 mg/kg
ED50 [25]: 21.8 mg/kg

O=C1CN2CCC[C@H]2C(=O)N1
Activity [1]: inactive
Activity [2]: inactive
Activity [3]: inactive
Activity [4]: Non-toxic
Activity [5]: Non-toxic
Activity [6]: inactive
Activity [7]: inactive
Activity [8]: inactive
Activity [9]: Non-toxic
Activity [10]: inactive
Activity [11]: inactive
Activity [12]: inactive
Activity [13]: inactive
Activity [14]: Non-toxic
Activity [15]: inactive
Activity [16]: Non-toxic
Activity [17]: inactive

O=C1NC(=O)C(c2ccccc2)(c2ccccc2)N1 [PHENYTOIN]
Ratio TD50/ED50 [26]: 7.3
ED50 [27]: 28.1 mg/kg
Ratio TD50/ED50 [28]: >36.6
Time [18]: 1 h
ED50 [19]: > 500 mg/kg
ED50 [20]: > 50 mg/kg
Time [23]: 4 h
TD50 at 0.25 h [24]: > 1000 mg/kg
ED50 [25]: 5.64 mg/kg

CN1C(=O)[C@H](c2ccccc2)N2CCC[C@H]2C1=O.Cl
Activity [1]: inactive
Activity [2]: inactive
Activity [3]: inactive
Activity [4]: Non-toxic
Activity [5]: Non-toxic
Activity [6]: inactive
Activity [7]: Active
Activity [8]: Active
Activity [9]: Toxic
Activity [10]: inactive
Activity [11]: inactive
Activity [12]: inactive
Activity [13]: inactive
Activity [14]: Non-toxic
Activity [15]: inactive
Activity [16]: Non-toxic
Activity [17]: inactive
